Activity calls are given as the source filed them. The rule behind the calls is not given here.

Data set [1] is described as follows: (§1) Inhibition of Bacillus stearothermophilus alpha glucosidase. Also on record: species or system Geobacillus stearothermophilus.
The subject of data set [2] is BAEC. Kind of data set: Inhibition of angiogenesis in BAEC assessed as inhibition of endothelial tube formation at 0.2 mM after 24 hrs. The settings on record: Bos taurus. The format is functional. Summed up:
(§2)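 BAECs were pretreated with compound for 24 h, then resuspended at 3×10⁴ cells/0.1 ml in RPMI 1640 with 10 ng/ml bFGF plus compound; controls received bFGF alone. Cells were layered on polymerised growth-factor-reduced Matrigel and incubated for 8 h at 37 °C in 5% CO₂. Tubes were counted by light microscopy in at least five fields and averaged. Each compound was tested at least twice.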

Data set [3] deals with BAEC. Nature of the data set: Increase in FITC-labeled concanavalin A binding to BAEC at 50 uM after 24 hrs by flow cytometer. The format is functional. The settings on record: Bos taurus. Summed up: (§3)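 Cultured BAECs were exposed to compound (50 µM) for 24 h, harvested and washed in DPBS. About 5×10⁵ cells were incubated in DPBS/1% BSA with 2 µg/mL FITC-labelled Con A or L-PHA for 1 h at 4 °C, washed twice, and fluorescence histograms were recorded by FACS. Each experiment was done at least twice.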
In general terms: In flow cytometry, cells or beads pass a laser one at a time.

For data set [4], the system named is BAEC. Nature of the data set: Decrease in FITC-labeled phytohemagglutininin-L binding to BAEC at 50 uM after 24 hrs by flow cytometer. The format is functional, cell-based. The settings on record: Bos taurus. Summed up: as §3
Data set [5] deals with Geobacillus stearothermophilus. Described as §1.
Data set [6] deals with BAEC. Kind of data set: Inhibition of angiogenesis in BAEC assessed as inhibition of endothelial tube formation at 0.1 mM after 24 hrs. The settings on record: Bos taurus. In kind it is functional. Summed up:
as §2

Data set [7] can be described thus: Cell cycle arrest in BAEC assessed as accumulation at G0/G1 phase at 200 uM after 24 hrs by flow cytometer relative to control. The format is functional, cell-based. The settings on record: Bos taurus. Summed up:
(§4)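 BAECs were seeded overnight in RPMI 1640 with 10% FBS, then exposed to compound for 24 h with a DMSO control. Cells were trypsinised, washed in DPBS and fixed in 70% ethanol at −20 °C for at least 2 h. They were treated with 200 µg/ml RNase A at 25 °C for 30 min, then stained with 50 µg/ml propidium iodide at 4 °C for 30 min. DNA content of 10,000 nuclei was read by flow cytometry, and G0/G1, S and G2/M percentages were derived. Each experiment was run at least twice.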

Data set [8] is described as follows: Cell cycle arrest in BAEC assessed as accumulation at S phase at 200 uM after 24 hrs by flow cytometer relative to control. In kind it is functional, cell-based. The settings on record: Bos taurus. The method, boiled down:
as §4

Data set [9] can be described thus: Cell cycle arrest in BAEC assessed as accumulation at G2/M phase at 200 uM after 24 hrs by flow cytometer relative to control. The format is functional, cell-based. The settings on record: Bos taurus. Summed up:
as §4

For data set [10], the system named is BAEC. Kind of data set: Effect on cell cycle of BAEC assessed as induction of G1 phase arrest at 200 uM after 24 hrs by flow cytometer relative to control. In kind it is functional, cell-based. The settings on record: Bos taurus. Summed up:
as §4

Data set [11] deals with BAEC. Kind of data set: Inhibition of cyclin D1 expression in BAEC at 200 uM after 24 hrs by Western blot. In kind it is functional, cell-based. The settings on record: Bos taurus. Summed up: (§5)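 BAECs were treated at 0, 100 or 200 µM for 24 h, then lysed in RIPA buffer with protease inhibitors. Protein was quantified by micro-BCA. Lysates were separated by SDS–PAGE and transferred to PVDF, then probed overnight at 4 °C with antibodies to cyclin D1, ERK, phospho-ERK and β-actin (loading control). Detection used HRP secondaries and ECL. Experiments were repeated at least twice.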
For orientation: In western blotting, separated proteins are transferred to a membrane and probed.

Data set [12] concerns BAEC. Kind of data set: Inhibition of cyclin D1 expression in BAEC at 100 uM after 24 hrs by Western blot. The format is functional, cell-based. The settings on record: Bos taurus. Summed up:
as §5

For data set [13], the species on record is Bos taurus. Kind of data set: Inhibition of ERK1/2 phosphorylation in BAEC at 100 uM after 24 hrs by Western blot. The method, boiled down: as §5
Data set [14] concerns BAEC. Nature of the data set: Inhibition of ERK1/2 levels in BAEC at 100 uM after 24 hrs by Western blot. The format is functional, cell-based. The settings on record: Bos taurus. Summed up:
as §5

Data set [15] deals with BAEC. Kind of data set: Inhibition of stress fiber assembly in BAEC by fluorescence staining with FITC phalloidin. In kind it is functional, cell-based. The settings on record: Bos taurus. Summed up:
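BAECs were grown overnight on glass coverslips, then exposed to compound for 24 h. Cells were fixed in 4% paraformaldehyde, permeabilised with 0.1% Triton X-100 and blocked with 1% BSA. F-actin was stained with FITC-phalloidin (2 µg/ml, 30 min) and imaged by confocal microscopy at 40× oil. Experiments were repeated at least twice.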

The species named for data set [16] is Bos taurus. Nature of the data set: Inhibition of ERK1/2 phosphorylation in BAEC at 200 uM after 24 hrs by Western blot. Summed up:
as §5

The subject of data set [17] is BAEC. Nature of the data set: Inhibition of ERK1/2 levels in BAEC at 200 uM after 24 hrs by Western blot. The settings on record: Bos taurus. In kind it is functional, cell-based. Summed up: as §5
A short description of data set [18]: Growth inhibition of BAEC after 48 hrs by MTT assay. Further details: species or system Bos taurus. The settings on record: cattle. Summed up: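 BAECs (3×10³ per well) were seeded overnight in RPMI 1640 with 10% FBS, then given compounds at 10⁻⁶–10⁻³ M for 48 h. MTT was added to a final 0.5 mg/mL for 3 h at 37 °C. Formazan was dissolved in DMSO and read at 570 nm. Samples were run in quadruplicate, with at least two independent experiments.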

As to `OC[C@@H]1[C@@H](O)[C@H](O)[C@@H](O)CN1CCCCOc1cccc(-c2cnn[nH]2)c1`, half-maximal inhibition in [1] (IC50) was put at 6070 nM. Also, the outcome with BAEC [2] and in the data set with BAEC [4] was inactive. Besides, the outcome with BAEC [3] was Active.

Turning to `COc1cccc(-c2cnn[nH]2)c1`, the outcome (in data set [5]; with BAEC [2]) was inactive.

Take `OC[C@@H]1[C@@H](O)[C@H](O)[C@@H](O)CN1CCCCCCCCOc1cccc(-c2cnn[nH]2)c1`: the IC50 – broadly, the concentration needed to halve the response being measured – in data set [1] turned out to be 1150 nM. Besides, the outcome in the data set on BAEC [2], in the data set with BAEC [10], with BAEC [11], in the data set on BAEC [12], in the data set on BAEC [15] and with BAEC [3] was Active. The result in the data set with BAEC [6], in the data set listed under Bos taurus [13], in the data set on BAEC [14], with BAEC [4], in the data set filed under Bos taurus [16] and in the data set with BAEC [17] was inactive. The Activity came to 87.6% in data set [7], 3.9% in [8] and 6.2% in [9].

In turn, `OC[C@@H]1[C@@H](O)[C@H](O)[C@@H](O)CN1CCCCCCOc1cccc(-c2cnn[nH]2)c1` showed an IC50 in data set [1] of 2410 nM. In addition, the result in the data set on BAEC [2] and in the data set with BAEC [4] was inactive. The outcome with BAEC [3] was Active.

`OC[C@H]1NC[C@H](O)[C@@H](O)[C@@H]1O` [DUVOGLUSTAT] displayed an IC50 in data set [1] of 1670 nM. Further, the Activity entry in data set [18] was “Not Active”. The outcome in the data set on BAEC [2] and with BAEC [4] was inactive. In the data set on BAEC [3], the outcome was Active.
